Measurements pooled from the literature.
Each line is one published result; the experiments were not run side by side.
CDK7: Cyclin-dependent kinase 7 (CDK7, Homo sapiens, UniProt P50613)

Structure (SMILES)	target	effect on	mode	technique	concentration	measurement	result
CNS(=O)(=O)c1ccc(Nc2ncc(C(F)(F)F)c(N3CCC[C@](C)(O)C3)n2)c(C)c1	CDK7	binding	–	competition with immobilised ligand	1 µM	remaining binding	83%
CN1CCN(C(=O)c2ccc(NC(=O)Nc3ccc(N(C)c4ccnc(Nc5ccc(CS(C)(=O)=O)cc5)n4)cc3)cc2)CC1	CDK7	binding	–	competition with immobilised ligand	1 µM	remaining binding	61%
COc1ccc2oc(-c3ccc4nc(N)oc4c3)c/c(=N\c3ccccc3NC(=O)CCN)c2c1	CDK7	binding	–	–	1 µM	remaining binding	97%
N#Cc1ccc(NC(=O)Nc2ccccc2)cc1	CDK7	cell-free assay	–	competition with immobilised ligand	25 µM	remaining binding	94%
C1=C/COCc2cc(ccc2OCCN2CCCC2)Nc2nccc(n2)-c2cccc(c2)COC/1	CDK7	binding	–	–	0.1 µM	remaining binding	21%
Cc1ccc(NC(=O)c2ccnc(C(F)(F)F)c2)cc1-c1cc(OCCO)nc(N2CCOCC2)c1	CDK7	binding	–	competition with immobilised ligand	1 µM	remaining binding	98%
CCCCC(=O)Nc1ccc(-c2ccc3ncn(CCC)c(=O)c3c2)cn1	CDK7	binding	–	competition with immobilised ligand	0.5 µM	remaining binding	83%
C=CC(=O)N1CCC([C@@H]2CCNc3c(C(N)=O)c(-c4ccc(Oc5ccccc5)cc4)nn32)CC1	CDK7	enzyme activity	inhibitor	–	1 µM	inhibition	21%
C[C@]1(O)CCCN(c2nc(Nc3ccc(S(=O)(=O)N[C@H]4CC[C@H](CN5CCN(c6ccc(C7CCC(=O)NC7=O)cc6F)CC5)CC4)cc3Cl)ncc2C(F)(F)F)C1 (some centres unmarked)	CDK7	binding	–	competition with immobilised ligand	1 µM	remaining binding	100%
C=CC(=O)N1CCC[C@@H](n2nc(-c3ccc(Oc4ccccc4)cc3)c3c(N)ncnc32)C1	CDK7	enzyme activity	inhibitor	–	1 µM	inhibition	28%
CC(C)S(=O)(=O)c1ccc2nccc(Nc3ccc4sc(C5CCCC5)nc4c3)c2c1	Cyclin-dependent kinase 7, with cyclin H (CDK7, Homo sapiens, UniProt P50613)	enzyme activity	inhibitor	–	1 µM	activity vs control	106%
